The values that follow come from ChEMBL document CHEMBL4732024, “Second-generation tricyclic pyrimido-pyrrolo-oxazine mTOR inhibitor with predicted blood-brain barrier permeability” (RSC Med Chem, 2021).

Series [1] has as its target T1, MDR1 (P-gp, ABCB1) (Homo sapiens, UniProt P08183). Briefly: Substrate activity at human MDR1 expressed in MDCK cells assessed as apparent permeability at 1 uM by UPLS-MS/MS analysis. The series is classed as ADME, cell-based. The essentials: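 TransWell assay in CRISPR-Cas9 MDCK cells expressing human MDR1 with endogenous canine MDR1 knocked out (MDCK-hMDR1^cMDR1-ko), grown on filters; apparent permeability measured apical to basolateral.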

For series [2], the target named is T1, MDR1 (P-gp, ABCB1). Put plainly: Substrate activity at human MDR1 expressed in MDCK cells assessed as efflux ratio of apparent permeability across basolateral to apical side over apical to basolateral side at 1 uM by UPLS-MS/MS analysis. The series is classed as ADME, cell-based.
Series [3] can be described thus: Inhibition of mTORC2 in human A2058 cells assessed as reduction in PKB phosphorylation at S473 residue incubated for 1 hr by Western blot analysis. To be noted: A2058, 1 h. The series is classed as cell-based. An outline of the steps: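 A2058 melanoma cells were used. mTORC1 activity was read as phospho-S6 ribosomal protein (Ser235/236), and mTORC2 activity as phospho-PKB/Akt (Ser473). IC50 came from a 7-point 1:2 serial dilution, with each concentration measured in triplicate. Data are reported as mean ± SD.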

For another series, the target named is mTORC1 (Homo sapiens, UniProt P42345). Put plainly: Inhibition of mTORC1 in human A2058 cells assessed as reduction in S6 ribosomal protein phosphorylation at Ser235/236 residues incubated for 1 hr by Western blot analysis. In kind it is cell-based. An outline of the steps: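 A2058 melanoma cells; phospho-S6 (Ser235/236) used as the mTORC1 readout. IC50 from a 7-point 1:2 serial dilution, each concentration in triplicate. Reported as mean ± SD.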
Background: In western blotting, separated proteins are transferred to a membrane and probed.

The target in series [4] is Phosphatidylinositol 4,5-bisphosphate 3-kinase catalytic subunit alpha isoform (Homo sapiens, UniProt P42336). Put plainly: Inhibition of alexa fluor 647-labeled kinase tracer 314 binding to recombinant N-terminal His6-tagged p110alpha (unknown origin) by TR-FRET assay. The essentials:
(§1)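 LanthaScreen TR-FRET displacement of tracer from the ATP-binding site of recombinant kinase. 10-point 1:4 serial dilution with each concentration in duplicate. IC50 converted to Ki using a factor of 2.05 for mTOR and 9.84 for p110α. Reported as mean ± SD.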

Series [5] deals with Serine/threonine-protein kinase mTOR (Homo sapiens, UniProt P42345). Put plainly: Inhibition of alexa fluor 647-labeled kinase tracer 314 binding to recombinant N-terminal GST-fused mTOR (1360 to 2549 residues) (unknown origin) by TR-FRET assay. An outline of the steps: as §1
On the technique in general: Time-resolved FRET reads energy transfer from a long-lived donor to a nearby acceptor.

The target of another series is T2, CYP1A1 (Homo sapiens, UniProt P04798).
T2 sequence (P04798 whole entry): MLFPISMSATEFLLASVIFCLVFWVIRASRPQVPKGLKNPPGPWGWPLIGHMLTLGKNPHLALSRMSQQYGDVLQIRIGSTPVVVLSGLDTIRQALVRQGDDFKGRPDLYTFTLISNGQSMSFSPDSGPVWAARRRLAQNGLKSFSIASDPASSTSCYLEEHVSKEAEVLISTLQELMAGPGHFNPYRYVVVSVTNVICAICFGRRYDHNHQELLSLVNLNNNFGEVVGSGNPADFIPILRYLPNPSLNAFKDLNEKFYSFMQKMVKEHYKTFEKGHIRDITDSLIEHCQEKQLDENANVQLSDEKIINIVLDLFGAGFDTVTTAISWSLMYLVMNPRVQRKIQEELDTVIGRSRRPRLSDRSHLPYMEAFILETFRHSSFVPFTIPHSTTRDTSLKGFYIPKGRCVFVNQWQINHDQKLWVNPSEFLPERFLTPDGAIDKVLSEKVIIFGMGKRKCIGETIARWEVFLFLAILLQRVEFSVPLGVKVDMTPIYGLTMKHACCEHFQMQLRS
Put plainly: Stability of compound assessed as recombinant human CYP1A1 expressed in baculovirus infected insect cells mediated compound metabolism by measuring parent compound remaining at 1 uM preincubated with NADP+ regenerating system for 10 mins followed by enzyme addition and measured after 60 mins by LC-MS analysis. Conditions: time 70 min, read-out: Stabilty. The series is classed as ADME. An outline of the steps: (§2)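 Individual human recombinant CYP isoenzymes; percentage of parent compound remaining after 60 min incubation.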

For a further series, the target named is T3, CYP1A2 (Homo sapiens, UniProt P05177).
T3 sequence (P05177 whole entry): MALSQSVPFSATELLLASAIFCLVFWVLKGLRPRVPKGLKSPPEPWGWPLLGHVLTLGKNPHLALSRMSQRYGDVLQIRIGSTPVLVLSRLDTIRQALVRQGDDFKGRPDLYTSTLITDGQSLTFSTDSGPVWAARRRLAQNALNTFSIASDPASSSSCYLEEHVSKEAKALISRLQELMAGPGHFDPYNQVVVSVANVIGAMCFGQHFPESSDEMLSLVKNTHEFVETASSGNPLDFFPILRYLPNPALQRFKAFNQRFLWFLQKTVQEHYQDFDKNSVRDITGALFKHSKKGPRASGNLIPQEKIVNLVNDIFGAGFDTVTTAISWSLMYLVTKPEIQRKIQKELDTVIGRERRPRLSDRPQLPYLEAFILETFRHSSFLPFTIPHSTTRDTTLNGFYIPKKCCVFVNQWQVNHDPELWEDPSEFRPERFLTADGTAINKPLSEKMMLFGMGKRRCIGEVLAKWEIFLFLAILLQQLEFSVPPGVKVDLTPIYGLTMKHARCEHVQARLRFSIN
Put plainly: Stability of compound assessed as recombinant human CYP1A2 expressed in baculovirus infected insect cells mediated compound metabolism by measuring parent compound remaining at 1 uM preincubated with NADP+ regenerating system for 10 mins followed by enzyme addition and measured after 60 mins by LC-MS analysis. In kind it is ADME. To be noted: time 70 min, read-out: Stabilty. An outline of the steps: as §2

pIC50, pKi: −log10 of the molar value.

Phosphatidylinositol 4,5-bisphosphate 3-kinase catalytic subunit alpha isoform, sequence (P42336 whole entry, canonical isoform): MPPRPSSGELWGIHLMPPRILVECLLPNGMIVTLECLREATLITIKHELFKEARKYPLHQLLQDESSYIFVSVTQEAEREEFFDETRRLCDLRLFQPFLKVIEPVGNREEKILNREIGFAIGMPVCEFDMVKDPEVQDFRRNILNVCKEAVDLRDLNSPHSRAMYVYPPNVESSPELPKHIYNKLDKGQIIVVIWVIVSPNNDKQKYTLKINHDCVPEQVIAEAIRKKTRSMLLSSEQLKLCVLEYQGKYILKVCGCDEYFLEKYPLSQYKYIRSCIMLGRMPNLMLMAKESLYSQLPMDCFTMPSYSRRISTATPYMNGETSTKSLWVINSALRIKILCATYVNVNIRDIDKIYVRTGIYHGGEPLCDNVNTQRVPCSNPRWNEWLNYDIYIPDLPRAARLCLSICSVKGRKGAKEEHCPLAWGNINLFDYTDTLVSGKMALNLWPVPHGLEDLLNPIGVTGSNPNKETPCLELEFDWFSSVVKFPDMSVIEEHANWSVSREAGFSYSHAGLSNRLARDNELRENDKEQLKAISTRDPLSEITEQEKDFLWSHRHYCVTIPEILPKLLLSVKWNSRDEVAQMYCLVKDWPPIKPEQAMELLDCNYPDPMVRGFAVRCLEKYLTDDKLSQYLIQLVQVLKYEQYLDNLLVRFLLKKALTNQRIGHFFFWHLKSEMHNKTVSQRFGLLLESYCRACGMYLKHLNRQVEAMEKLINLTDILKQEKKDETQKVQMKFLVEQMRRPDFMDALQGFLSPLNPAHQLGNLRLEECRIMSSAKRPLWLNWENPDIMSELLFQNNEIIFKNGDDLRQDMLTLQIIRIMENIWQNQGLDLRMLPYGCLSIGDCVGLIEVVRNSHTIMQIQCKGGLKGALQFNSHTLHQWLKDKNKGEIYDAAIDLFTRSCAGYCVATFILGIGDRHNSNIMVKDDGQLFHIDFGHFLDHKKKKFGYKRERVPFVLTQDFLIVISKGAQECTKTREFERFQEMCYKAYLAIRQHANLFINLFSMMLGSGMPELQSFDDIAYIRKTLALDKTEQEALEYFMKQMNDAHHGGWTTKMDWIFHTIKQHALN
T1 sequence (P08183 whole entry): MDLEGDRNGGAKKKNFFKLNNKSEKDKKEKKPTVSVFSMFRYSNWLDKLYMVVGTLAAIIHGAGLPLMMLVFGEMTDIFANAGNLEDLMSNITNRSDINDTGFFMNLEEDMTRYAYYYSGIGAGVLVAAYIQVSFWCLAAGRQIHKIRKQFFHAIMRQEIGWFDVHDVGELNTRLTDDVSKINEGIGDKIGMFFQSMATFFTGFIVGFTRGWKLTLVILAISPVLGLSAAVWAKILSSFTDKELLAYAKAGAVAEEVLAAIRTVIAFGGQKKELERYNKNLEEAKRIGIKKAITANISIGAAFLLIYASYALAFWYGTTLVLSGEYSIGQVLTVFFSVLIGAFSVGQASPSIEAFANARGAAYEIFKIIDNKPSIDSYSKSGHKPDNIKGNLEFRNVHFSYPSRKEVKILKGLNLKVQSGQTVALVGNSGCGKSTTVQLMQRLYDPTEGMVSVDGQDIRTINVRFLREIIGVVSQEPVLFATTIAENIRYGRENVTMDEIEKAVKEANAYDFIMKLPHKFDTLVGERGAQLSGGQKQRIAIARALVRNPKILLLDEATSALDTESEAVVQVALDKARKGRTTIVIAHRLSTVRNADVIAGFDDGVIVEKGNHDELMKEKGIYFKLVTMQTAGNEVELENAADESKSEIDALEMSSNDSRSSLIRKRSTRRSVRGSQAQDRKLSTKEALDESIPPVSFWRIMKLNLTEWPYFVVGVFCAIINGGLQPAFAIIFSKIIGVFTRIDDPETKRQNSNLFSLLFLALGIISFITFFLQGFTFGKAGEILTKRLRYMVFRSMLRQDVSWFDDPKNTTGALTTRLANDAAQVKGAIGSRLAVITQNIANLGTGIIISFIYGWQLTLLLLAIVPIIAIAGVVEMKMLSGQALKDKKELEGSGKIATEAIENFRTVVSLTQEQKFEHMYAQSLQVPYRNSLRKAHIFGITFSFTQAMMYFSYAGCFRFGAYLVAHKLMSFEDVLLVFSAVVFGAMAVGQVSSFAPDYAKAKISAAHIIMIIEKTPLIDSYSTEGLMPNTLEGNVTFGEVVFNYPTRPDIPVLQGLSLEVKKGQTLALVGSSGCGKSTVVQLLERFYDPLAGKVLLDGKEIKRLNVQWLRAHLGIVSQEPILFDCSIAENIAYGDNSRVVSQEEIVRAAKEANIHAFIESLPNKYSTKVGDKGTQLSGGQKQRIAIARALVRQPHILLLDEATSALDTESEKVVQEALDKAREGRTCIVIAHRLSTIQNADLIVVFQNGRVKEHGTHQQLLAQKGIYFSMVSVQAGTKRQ

In the case of `C[C@@H]1COCCN1c1nc(-c2cnc(N)cn2)nc2c1C[C@@H]1COCCN21`, the Papp A→B (commonly how fast a substance crosses the layer from the apical side) at 1 µM on MDR1 (P-gp, ABCB1) [1] was less than 60 ×10⁻⁶ cm/s. In addition, at MDR1 (P-gp, ABCB1) [2], the efflux ratio (commonly a quotient of directional permeabilities that is used to spot active efflux) at 1 µM was more than 20.
As for `C[C@@H]1COCCN1c1nc(-c2cnc(N)cc2C(F)F)nc2c1C[C@@H]1COCCN21`, the results for the pIC50 (in series [3]; on mTORC1) were 6.60 and 7.17, respectively. Besides, the pKi (in general, −log10 of the Ki, conventionally taken in molar units) in series [4] was 6.63; in series [5], 7.92.
As to `C[C@@H]1COCCN1c1nc(-c2cnc(N)nc2C(F)(F)F)nc2c1C[C@@H]1COCCN21`, the pIC50 (commonly the negative decadic logarithm of the IC50, by convention in mol/L) in series [3] is 6.35; on mTORC1, 6.16. Besides, the pKi in series [4] was 7.26; in series [5], 6.60.
As for `C[C@@H]1COCCN1c1nc(-c2cnc(N)nc2C(F)F)nc2c1C[C@@H]1COCCN21`, the pIC50 at mTORC1 is 6.92. Moreover, the negative-log Ki (pKi) in series [4] is 7.77; in series [5], 7.47.
As to `C[C@@H]1COCCN1c1nc(-c2nnc(N)s2)nc2c1C[C@@H]1COCCN21`, the figures for the pIC50 (in series [3]; on mTORC1) were 6.87 and 7.10, respectively. Also, the pKi in series [4] is 5.81; in series [5], 8.09. For the same compound, at MDR1 (P-gp, ABCB1) [1], the Papp A→B at 1 µM was less than 60 ×10⁻⁶ cm/s. Also, at MDR1 (P-gp, ABCB1) [2], the efflux ratio at 1 µM is more than 20.
For `C[C@@H]1COCCN1c1nc(-c2cnc(N)cc2C(F)(F)F)nc2c1C[C@@H]1COCCN21`, the pIC50 in series [3] was 5.96; on mTORC1, 6.11. The pKi is 6.57 in series [4] and 6.93 in series [5].
The corresponding values for `C[C@@H]1COCCN1c1nc(-c2cnc(N)c(C(F)(F)F)c2)nc2c1C[C@@H]1COCCN21` are 6.26, 6.46, less than 4.70 and 7.48.
For `C[C@@H]1COCCN1c1nc(-c2cnc(N)s2)nc2c1C[C@@H]1COCCN21`, the remaining at 1 h, 1 µM on CYP1A1 was 48%; on CYP1A2, 87%. Also, the pIC50 was 6.80 in series [3] and 6.99 at mTORC1. Further, the results for the negative-log Ki (pKi) in series [4] and in series [5] were 5.60 and 7.82, respectively. For the same compound, the Papp A→B at 1 µM at MDR1 (P-gp, ABCB1) [1] is less than 60 ×10⁻⁶ cm/s. For the same compound, on MDR1 (P-gp, ABCB1) [2], the efflux ratio at 1 µM was more than 20.
In the case of `C[C@@H]1COCCN1c1nc(-c2ccc(N)nn2)nc2c1C[C@@H]1COCCN21`, the negative logarithm of the IC50 (pIC50) in series [3] was 6.79; on mTORC1, 7.08. Also, the pKi in series [4] is 6.07; in series [5] it was 7.96.
The corresponding values for `C[C@@H]1COCCN1c1nc(-c2nc(N)ns2)nc2c1C[C@@H]1COCCN21` are 6.29, 6.58, 6.09 and 7.24.
